According to ChEMBL document CHEMBL5329188, “Design, synthesis, and biological evaluation of 3,3'-diindolylmethane N-linked glycoconjugate as a leishmanial topoisomerase IB inhibitor with reduced cytotoxicity” (RSC Med Chem, 2023):
Activity calls are given as the source filed them. The rule behind the calls is not given here.

Key:
Leishmania donovani [1] = test: Antileishmanial activity against Leishmania donovani MHOM/IN/80/Dd8 promastigotes assessed as reduction in promastigotes viability incubated for 24 hrs by resazurin-based alamar blue dye assay; type: functional, organism-based; details: MHOM/IN/80/Dd8, 24 h
Method in brief: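 L. donovani DD8 promastigotes, exponential phase, in M199 with 10% heat-inactivated FBS at 24 ± 1 °C, 5×10^6 cells per well. Exposed 24 h to 100, 50, 25, 12.5 and 6.25 μM (1 mM DMSO stocks). Viability read with resazurin (Alamar Blue, 20 μg ml^-1 final), excitation 550 nm and emission 590 nm. Amphotericin B standard. IC50 from curve fit; mean ± SD of three independent experiments.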

[2] = Cytotoxicity against mouse J774.A1 cells assessed as reduction in viability incubated for 20 hrs by MTT assay; type: toxicity, cell-based
Method in brief: (§1)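 J774A.1 murine macrophages in DMEM, 2×10^4 cells per well, adhered overnight. Treated in triplicate at 100, 50, 30, 20 and 10 μM with 0.1% final DMSO (DMSO negative control, amphotericin B positive control) for 20 h. MTT (2.5 mg ml^-1 in PBS) added for 4 h at 37 °C, formazan dissolved in DMSO, OD 570 nm. CC50 from curve fit; mean ± SD of three independent experiments.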

J774.A1 [3] = test: Cytotoxicity against mouse J774.A1 cells assessed as reduction in viability at 30 uM incubated for 20 hrs by MTT assay; type: toxicity, cell-based; details: j774.a1, 20 h; method in brief: as §1
J774.A1 [4] = test: Cytotoxicity against mouse J774.A1 cells assessed as reduction in viability at 10 uM incubated for 20 hrs by MTT assay; type: toxicity, cell-based; details: j774.a1, 20 h; method in brief: as §1
J774.A1 [5] = test: Cytotoxicity against mouse J774.A1 cells assessed as reduction in viability at 50 uM incubated for 20 hrs by MTT assay; type: toxicity, cell-based; details: j774.a1, 20 h; method in brief: as §1
Leishmania donovani [6] = test: Inhibition of recombinant Leishmania donovani DNA topoisomerase IB mediated relaxation activity expressed in Escherichia coli BL21 (DE3) cells using supercoiled pHOT1 DNA as substrate at 500 uM incubated for 25 mins by EtBr staining based agarose gel electrophoresis analysis
Method in brief: (§2)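 His-tagged LdTopILS expressed from pET16b plasmids in E. coli BL21(DE3) (0.5 mM IPTG, 22 °C, 12 h) and Ni-NTA purified. Enzyme mixed with supercoiled pHOT1 at 3:1 molar ratio in 25 mM Tris-Cl pH 7.5, 5% glycerol, 50 mM KCl, 0.5 mM DTT, 10 mM MgCl2, 30 μg ml^-1 BSA for 25 min at 37 °C. Controls: CPT 60 μM and DMSO 4% v/v. Products run on 1% agarose, EtBr stained, relaxed vs supercoiled quantified.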

J774.A1 [7] = test: Cytotoxicity against mouse J774.A1 cells assessed as reduction in viability at 20 uM incubated for 20 hrs by MTT assay; type: toxicity, cell-based; details: j774.a1, 20 h; method in brief: as §1
Leishmania donovani [8] = test: Inhibition of recombinant Leishmania donovani DNA topoisomerase IB mediated relaxation activity expressed in Escherichia coli BL21 (DE3) cells using supercoiled pHOT1 DNA as substrate at 500 uM incubated for 25 mins by EtBr staining based agarose gel electrophoresis analysis relative to control; method in brief: as §2
Leishmania donovani [9] = test: Inhibition of recombinant Leishmania donovani DNA topoisomerase IB mediated relaxation activity expressed in Escherichia coli BL21 (DE3) cells using supercoiled pHOT1 DNA as substrate at 60 uM incubated for 25 mins by EtBr staining based agarose gel electrophoresis analysis
Method in brief: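 LdTopILS was co-expressed from pET16bLdTOP1L and pET16bLdTOP1S in E. coli BL21(DE3), induced with 0.5 mM IPTG at OD600 0.6 for 12 h at 22 °C, and Ni-NTA purified. Enzyme and supercoiled pHOT1 (3:1 molar) ran 25 min at 37 °C in 25 mM Tris-Cl pH 7.5, 5% glycerol, 50 mM KCl, 0.5 mM DTT, 10 mM MgCl2, 30 µg/ml BSA. DMSO 4% v/v was the solvent control. Relaxed versus supercoiled bands were quantified on 1% agarose with EtBr.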

Leishmania donovani [10] = test: Inhibition of recombinant Leishmania donovani DNA topoisomerase IB mediated relaxation activity expressed in Escherichia coli BL21 (DE3) cells using supercoiled pHOT1 DNA as substrate at 400 uM incubated for 25 mins by EtBr staining based agarose gel electrophoresis analysis relative to control; method in brief: as §2

Compound: Fc1ccc(C(c2c[nH]c3cc(Cl)ccc23)c2c[nH]c3cc(Cl)ccc23)cc1
- IC50 (Leishmania donovani [1]): > 100 µM

Compound: Clc1ccc(C(c2c[nH]c3cc(Cl)ccc23)c2c[nH]c3cc(Cl)ccc23)cc1
- IC50 (Leishmania donovani [1]): 53.2 µM

Compound: CSc1ccc(C(c2c[nH]c3ccc(Br)cc23)c2c[nH]c3ccc(Br)cc23)cc1
- IC50 (Leishmania donovani [1]): > 100 µM

Compound: O=[N+]([O-])c1ccc(C(c2c[nH]c3ccc(Br)cc23)c2c[nH]c3ccc(Br)cc23)cc1
- IC50 (Leishmania donovani [1]): 48.5 µM

Compound: Fc1ccc2[nH]cc(C(c3ccc(Cl)cc3)c3c[nH]c4ccc(F)cc34)c2c1
- CC50 at 20 h [2]: 4.51 µM
- Activity (J774.A1 [3]): 32.04%
- Activity (J774.A1 [4]): 40.15%
- Activity (J774.A1 [5]): 26.14%
- inhibition (Leishmania donovani [6]): inactive
- Activity (J774.A1 [7]): 33.53%
- IC50 (Leishmania donovani [1]): 31.4 µM

Compound: Clc1ccc(C(c2c[nH]c3ccc(Br)cc23)c2c[nH]c3ccc(Br)cc23)cc1
- inhibition (Leishmania donovani [6]): inactive
- IC50 (Leishmania donovani [1]): 41.8 µM

Compound: Clc1ccc(C(c2c[nH]c3ccccc23)c2c[nH]c3ccccc23)cc1
- IC50 (Leishmania donovani [1]): 57.1 µM

Compound: COc1ccc(C(c2c[nH]c3ccccc23)c2c[nH]c3ccccc23)cc1
- IC50 (Leishmania donovani [1]): 54.9 µM

Compound: O=[N+]([O-])c1ccc(C(c2c[nH]c3cc(Cl)ccc23)c2c[nH]c3cc(Cl)ccc23)cc1
- IC50 (Leishmania donovani [1]): 48.4 µM

Compound: CSc1ccc(C(c2c[nH]c3ccccc23)c2c[nH]c3ccccc23)cc1
- IC50 (Leishmania donovani [1]): > 100 µM

Compound: Fc1ccc(C(c2c[nH]c3ccccc23)c2c[nH]c3ccccc23)cc1
- CC50 at 20 h [2]: 5.71 µM
- Activity (J774.A1 [3]): 19.81%
- Activity (J774.A1 [4]): 26.23%
- Activity (J774.A1 [5]): 15.89%
- inhibition (Leishmania donovani [6]): inactive
- Activity (J774.A1 [7]): 20.05%
- IC50 (Leishmania donovani [1]): 36.2 µM

Compound: OC[C@H]1O[C@@H](n2ccc3cc(Br)ccc32)[C@H](O)[C@@H](O)[C@@H]1O
- inhibition (Leishmania donovani [8]): > 90%

Compound: O=[N+]([O-])c1ccc(C(c2c[nH]c3ccccc23)c2c[nH]c3ccccc23)cc1
- IC50 (Leishmania donovani [1]): > 100 µM

Compound: CC[C@@]1(O)C(=O)OCc2c1cc1n(c2=O)Cc2cc3ccccc3nc2-1
- inhibition (Leishmania donovani [9]): Active

Compound: Cc1ccc(C(c2c[nH]c3ccccc23)c2c[nH]c3ccccc23)cc1
- IC50 (Leishmania donovani [1]): 54.3 µM

Compound: Brc1ccc(C(c2c[nH]c3ccc(Br)cc23)c2c[nH]c3ccc(Br)cc23)cc1
- IC50 (Leishmania donovani [1]): > 100 µM

Compound: Cc1ccc(C(c2c[nH]c3ccc(Br)cc23)c2c[nH]c3ccc(Br)cc23)cc1
- IC50 (Leishmania donovani [1]): 59.2 µM

Compound: CC(=O)OC[C@H]1O[C@@H](n2ccc3cc(Br)ccc32)[C@H](OC(C)=O)[C@@H](OC(C)=O)[C@@H]1OC(C)=O
- inhibition (Leishmania donovani [8]): > 90%

Compound: Fc1ccc(C(c2c[nH]c3ccc(Br)cc23)c2c[nH]c3ccc(Br)cc23)cc1
- CC50 at 20 h [2]: 4.45 µM
- Activity (J774.A1 [3]): 30.34%
- Activity (J774.A1 [4]): 39.59%
- Activity (J774.A1 [5]): 21.73%
- inhibition (Leishmania donovani [6]): inactive
- Activity (J774.A1 [7]): 34.28%
- IC50 (Leishmania donovani [1]): 34.8 µM

Compound: CC(=O)OC[C@H]1O[C@@H](n2cc(C(c3ccc(F)cc3)c3cn([C@@H]4O[C@H](COC(C)=O)[C@@H](OC(C)=O)[C@H](OC(C)=O)[C@H]4OC(C)=O)c4ccc(Br)cc34)c3cc(Br)ccc32)[C@H](OC(C)=O)[C@@H](OC(C)=O)[C@@H]1OC(C)=O
- inhibition (Leishmania donovani [10]): 100%
- inhibition (Leishmania donovani [8]): 100%
- IC50 (Leishmania donovani [1]): 29.1 µM

Compound: Brc1ccc(C(c2c[nH]c3ccccc23)c2c[nH]c3ccccc23)cc1
- inhibition (Leishmania donovani [6]): inactive
- IC50 (Leishmania donovani [1]): 47 µM

Compound: OC[C@H]1O[C@@H](n2cc(C(c3ccc(F)cc3)c3cn([C@@H]4O[C@H](CO)[C@@H](O)[C@@H](O)[C@H]4O)c4ccc(Br)cc34)c3cc(Br)ccc32)[C@H](O)[C@H](O)[C@@H]1O (some centres undefined)
- CC50 at 20 h [2]: 89.2 µM
- Activity (J774.A1 [3]): 70.11%
- inhibition (Leishmania donovani [10]): 100%
- Activity (J774.A1 [4]): 96.25%
- Activity (J774.A1 [5]): 69.77%
- Activity (J774.A1 [7]): 81.05%
- inhibition (Leishmania donovani [8]): 100%
- IC50 (Leishmania donovani [1]): 27.9 µM

Compound: C[C@@H]1[C@H](O)[C@@H](C)/C=C/C=C/C=C/C=C/C=C/C=C/C=C/[C@H](O[C@@H]2O[C@H](C)[C@@H](O)[C@H](N)[C@@H]2O)C[C@@H]2O[C@](O)(C[C@@H](O)C[C@@H](O)[C@H](O)CC[C@@H](O)C[C@@H](O)CC(=O)O[C@H]1C)C[C@H](O)[C@H]2C(=O)O [AMPHOTERICIN B]
- IC50 (Leishmania donovani [1]): 0.4 µM

Compound: Clc1ccc2c(C(c3ccc(Br)cc3)c3c[nH]c4cc(Cl)ccc34)c[nH]c2c1
- IC50 (Leishmania donovani [1]): 74.3 µM

Compound: COc1ccc(C(c2c[nH]c3ccc(Br)cc23)c2c[nH]c3ccc(Br)cc23)cc1
- IC50 (Leishmania donovani [1]): > 100 µM
